Measurements from ChEMBL document CHEMBL1154352, “Toll-like receptor 7 selective synthetic oligoribonucleotide agonists: synthesis and structure-activity relationship studies” (J Med Chem, 2009).
Calls of active or inactive are those of the source. The rule behind the calls is not given here.

What was measured:
[1] = system: PBMC; assay: Immunomodulatory activity in human PBMC assessed as induction of MIP1beta at 50 ug/ml after 24 hrs; type: functional, cell-based
In short: (§1)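 Human PBMCs plated at 5 × 10^6 cells/mL; compounds dissolved in PBS added at various concentrations, 37 °C for 24 h. Supernatant cytokines/chemokines quantified with human Luminex multiplex kit.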

[2] = species on record: Homo sapiens; assay: Immunostimulatory activity in human mDC assessed as induction of IL12 at 100 ug/ml after 24 hrs; type: functional
In short: (§2)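 Human mDCs isolated from PBMCs by CD19+ B-cell depletion then BDCA1 positive selection; plated at 1 × 10^6 cells/mL, compounds in PBS, 37 °C for 24 h; supernatant cytokines by human Luminex multiplex. Representative of four independent experiments.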

[3] = target: T1, Toll-like receptor 8 (Homo sapiens) (UniProt Q9NR97); assay: Activation of human TLR8 expressed in HEK293XL assessed as fold induction of NF-kappaB activity at 50 ug/ml after 18 hrs by reporter gene assay relative to control
T1 sequence (whole entry): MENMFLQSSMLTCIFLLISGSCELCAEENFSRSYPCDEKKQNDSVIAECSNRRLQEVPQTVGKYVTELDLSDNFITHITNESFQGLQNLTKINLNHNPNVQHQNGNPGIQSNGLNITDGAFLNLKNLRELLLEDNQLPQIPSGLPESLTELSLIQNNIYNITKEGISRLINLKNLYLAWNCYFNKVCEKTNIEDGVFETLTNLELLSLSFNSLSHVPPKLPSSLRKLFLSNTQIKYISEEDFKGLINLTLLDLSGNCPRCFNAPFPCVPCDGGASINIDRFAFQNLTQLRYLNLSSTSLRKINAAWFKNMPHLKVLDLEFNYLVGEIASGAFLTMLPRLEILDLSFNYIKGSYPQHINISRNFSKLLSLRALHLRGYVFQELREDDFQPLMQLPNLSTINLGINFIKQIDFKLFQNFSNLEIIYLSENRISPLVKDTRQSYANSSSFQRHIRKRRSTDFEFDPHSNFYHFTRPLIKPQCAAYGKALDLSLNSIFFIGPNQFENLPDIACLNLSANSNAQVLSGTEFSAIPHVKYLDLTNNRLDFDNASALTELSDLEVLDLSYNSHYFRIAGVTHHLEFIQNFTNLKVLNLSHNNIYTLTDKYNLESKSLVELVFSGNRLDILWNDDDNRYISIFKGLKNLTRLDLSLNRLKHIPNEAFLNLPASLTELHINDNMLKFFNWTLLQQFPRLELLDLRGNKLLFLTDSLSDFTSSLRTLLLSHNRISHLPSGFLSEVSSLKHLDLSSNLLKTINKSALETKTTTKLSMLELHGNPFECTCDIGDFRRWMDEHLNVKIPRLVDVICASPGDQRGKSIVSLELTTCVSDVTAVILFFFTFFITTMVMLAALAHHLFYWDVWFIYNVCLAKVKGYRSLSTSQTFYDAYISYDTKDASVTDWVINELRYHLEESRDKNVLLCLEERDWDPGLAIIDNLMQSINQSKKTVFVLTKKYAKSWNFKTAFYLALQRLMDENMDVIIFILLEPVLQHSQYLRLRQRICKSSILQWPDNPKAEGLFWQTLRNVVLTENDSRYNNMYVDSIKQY
In short: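 HEK293 cells stably expressing human TLR7 or TLR8, transiently transfected with SEAP reporter plasmid; medium replaced, SIMRA compounds added, 18 h incubation. Supernatant SEAP measured by QuantiBlue; expressed as fold increase in NF-κB activity over PBS control. Tabulated data at 50 μg/mL, representative of three independent experiments.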

[4] = species on record: Homo sapiens; assay: Immunostimulatory activity in human mDC assessed as induction of IL6 at 100 ug/ml after 24 hrs; type: functional; in short: as §2
[5] = species on record: Homo sapiens; assay: Immunostimulatory activity in human pDC assessed as induction of IP10 at 100 ug/ml after 24 hrs; type: functional
In short: (§3)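 Human pDCs plated at 1 × 10^6 cells/mL; compounds in PBS added, 37 °C for 24 h; supernatant cytokines/chemokines by human Luminex multiplex kit.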

[6] = species on record: Homo sapiens; assay: Immunostimulatory activity in human mDC assessed as induction of IFNalpha at 100 ug/ml after 24 hrs; type: functional; in short: as §2
[7] = system: PBMC; assay: Immunomodulatory activity in human PBMC assessed as induction of TNFalpha at 50 ug/ml after 24 hrs; type: functional, cell-based; in short: as §1
[8] = system: PBMC; assay: Immunomodulatory activity in human PBMC assessed as induction of IFNalpha at 50 ug/ml after 24 hrs; type: functional, cell-based; in short: as §1
[9] = species on record: Homo sapiens; assay: Immunostimulatory activity in human pDC assessed as induction of IFNalpha at 100 ug/ml after 24 hrs; type: functional; in short: as §3
[10] = system: PBMC; assay: Immunomodulatory activity in human PBMC assessed as induction of MIP1alpha at 50 ug/ml after 24 hrs; type: functional, cell-based; in short: as §1
[11] = system: Mus musculus; assay: Immunomodulatory activity in C57BL/6 mouse assessed as induction of IL12 release at 25 mg/kg, sc after 2 hrs by ELISA; type: functional, organism-based; set-up: dose 25 mg/kg
In short: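 Female C57BL/6 wild-type mice, 5–8 weeks old, n=3; compounds given subcutaneously at 10 or 25 mg/kg. Retro-orbital blood at 2 h; serum cytokines by mouse Luminex multiplex or IL-12 ELISA.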

[12] = species on record: Homo sapiens; assay: Immunostimulatory activity in human pDC assessed as induction of IL6 at 100 ug/ml after 24 hrs; type: functional; in short: as §3
[13] = system: PBMC; assay: Immunomodulatory activity in human PBMC assessed as induction of IL1-beta at 50 ug/ml after 24 hrs; type: functional, cell-based; in short: as §1
[14] = species on record: Homo sapiens; assay: Immunostimulatory activity in human mDC assessed as induction of IP10 at 100 ug/ml after 24 hrs; type: functional; in short: as §2
[15] = system: PBMC; assay: Immunomodulatory activity in human PBMC assessed as induction of MCP1 at 50 ug/ml after 24 hrs; type: functional, cell-based; in short: as §1
[16] = system: PBMC; assay: Immunomodulatory activity in human PBMC assessed as induction of IP10 at 50 ug/ml after 24 hrs; type: functional, cell-based; in short: as §1
[17] = species on record: Homo sapiens; assay: Immunostimulatory activity in human mDC assessed as induction of TNFalpha at 100 ug/ml after 24 hrs; type: functional; in short: as §2
[18] = system: PBMC; assay: Immunomodulatory activity in human PBMC assessed as induction of IL6 at 50 ug/ml after 24 hrs; type: functional, cell-based; in short: as §1
[19] = system: PBMC; assay: Immunomodulatory activity in human PBMC assessed as induction of IL12 at 50 ug/ml after 24 hrs; type: functional, cell-based; in short: as §1
[20] = Metabolic stability in human serum assessed as full length product remaining after 10 mins by HPLC; type: ADME, cell-free; details: read-out: Stability
In short: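 About 0.5 A260 units compound in 1% human serum in PBS, 37 °C; aliquot taken at 10 min, analysed by anion-exchange HPLC for percent intact full-length product.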

fold change (FC) [3] | remaining at 10 min [20] | Compound | Activity [1] | Activity [2] | Activity [4] | Activity [5] | Activity [6] | Activity [7] | Activity [8] | Activity [9] | Activity [10] | Activity [11] | Activity [12] | Activity [13] | Activity [14] | Activity [15] | Activity [16] | Activity [17] | Activity [18] | Activity [19]
4.7 | – | Nc1ccn([C@@H]2O[C@H](COP(O)(=S)O[C@H]3[C@@H](O)[C@H](n4ccc(=O)[nH]c4=O)O[C@@H]3COP(O)(=S)O[C@H]3[C@@H](O)[C@H](n4ccc(=O)[nH]c4=O)O[C@@H]3COP(O)(=S)O[C@H]3[C@@H](O)[C@H](n4ccc(N)nc4=O)O[C@@H]3COP(O)(=S)O[C@H]3[C@@H](O)[C@H](n4ccc5c(=O)[nH]c(N)nc54)O[C@@H]3COP(O)(=S)O[C@H]3[C@@H](O)[C@H](n4ccc(=O)[nH]c4=O)O[C@@H]3COP(O)(=S)O[C@H]3[C@@H](O)[C@H](n4ccc(N)nc4=O)O[C@@H]3COP(O)(=S)O[C@H]3[C@@H](O)[C@H](n4ccc5c(=O)[nH]c(N)nc54)O[C@@H]3COP(O)(=S)O[C@H]3[C@@H](O)[C@H](n4ccc(=O)[nH]c4=O)O[C@@H]3CO)[C@@H](OP(O)(=S)OC[C@H]3O[C@@H](n4ccc(=O)[nH]c4=O)[C@H](O)[C@@H]3OP(O)(=S)OC[C@H]3O[C@@H](n4ccc5c(=O)[nH]c(N)nc54)[C@H](O)[C@@H]3OP(O)(=S)OCC(O)COP(O)(=S)O[C@H]3[C@@H](O)[C@H](n4ccc5c(=O)[nH]c(N)nc54)O[C@@H]3COP(O)(=S)O[C@H]3[C@@H](O)[C@H](n4ccc(=O)[nH]c4=O)O[C@@H]3COP(O)(=S)O[C@H]3[C@@H](O)[C@H](n4ccc(N)nc4=O)O[C@@H]3COP(O)(=S)O[C@H]3[C@@H](O)[C@H](n4ccc(=O)[nH]c4=O)O[C@@H]3COP(O)(=S)O[C@H]3[C@@H](O)[C@H](n4ccc(=O)[nH]c4=O)O[C@@H]3COP(O)(=S)O[C@H]3[C@@H](O)[C@H](n4ccc(N)nc4=O)O[C@@H]3COP(O)(=S)O[C@H]3[C@@H](O)[C@H](n4ccc5c(=O)[nH]c(N)nc54)O[C@@H]3COP(O)(=S)O[C@H]3[C@@H](O)[C@H](n4ccc(=O)[nH]c4=O)O[C@@H]3COP(O)(=S)O[C@H]3[C@@H](O)[C@H](n4ccc(N)nc4=O)O[C@@H]3COP(O)(=S)O[C@H]3[C@@H](O)[C@H](n4ccc5c(=O)[nH]c(N)nc54)O[C@@H]3COP(O)(=S)O[C@H]3[C@@H](O)[C@H](n4ccc(=O)[nH]c4=O)O[C@@H]3CO)[C@H]2O)c(=O)n1 (stereo partly drawn) | 27600 pg/mL | Active | Active | Active | Active | 688 pg/mL | 373 pg/mL | Active | 15500 pg/mL | Active | Active | 688 pg/mL | Active | 47400 pg/mL | 167 pg/mL | Active | 5580 pg/mL | 671 pg/mL
0.7 | 92% | Nc1ncnc2c1ncn2[C@@H]1O[C@H](CO)[C@@H](OP(=O)(S)OC[C@H]2O[C@@H](n3cnc4c(N)ncnc43)[C@H](O)[C@@H]2OP(=O)(S)OC[C@H]2O[C@@H](n3cnc4c(N)ncnc43)[C@H](O)[C@@H]2OP(=O)(S)OC[C@H]2O[C@@H](n3cnc4c(N)ncnc43)[C@H](O)[C@@H]2OP(=O)(S)OC[C@H]2O[C@@H](n3cnc4c(N)ncnc43)[C@H](O)[C@@H]2OP(=O)(S)OC[C@H]2O[C@@H](n3cnc4c(N)ncnc43)[C@H](O)[C@@H]2OP(=O)(S)OC[C@H]2O[C@@H](n3cnc4c(N)ncnc43)[C@H](O)[C@@H]2OP(=O)(S)OC[C@H]2O[C@@H](n3cnc4c(N)ncnc43)[C@H](O)[C@@H]2OP(=O)(S)OC[C@H]2O[C@@H](n3cnc4c(N)ncnc43)[C@H](O)[C@@H]2OP(=O)(S)OC[C@H]2O[C@@H](n3cnc4c(N)ncnc43)[C@H](O)[C@@H]2OP(=O)(S)OC[C@H]2O[C@@H](n3cnc4c(N)ncnc43)[C@H](O)[C@@H]2OP(=O)(S)OCC(O)COP(=O)(S)O[C@H]2[C@@H](O)[C@H](n3cnc4c(N)ncnc43)O[C@@H]2COP(=O)(S)O[C@H]2[C@@H](O)[C@H](n3cnc4c(N)ncnc43)O[C@@H]2COP(=O)(S)O[C@H]2[C@@H](O)[C@H](n3cnc4c(N)ncnc43)O[C@@H]2COP(=O)(S)O[C@H]2[C@@H](O)[C@H](n3cnc4c(N)ncnc43)O[C@@H]2COP(=O)(S)O[C@H]2[C@@H](O)[C@H](n3cnc4c(N)ncnc43)O[C@@H]2COP(=O)(S)O[C@H]2[C@@H](O)[C@H](n3cnc4c(N)ncnc43)O[C@@H]2COP(=O)(S)O[C@H]2[C@@H](O)[C@H](n3cnc4c(N)ncnc43)O[C@@H]2COP(=O)(S)O[C@H]2[C@@H](O)[C@H](n3cnc4c(N)ncnc43)O[C@@H]2COP(=O)(S)O[C@H]2[C@@H](O)[C@H](n3cnc4c(N)ncnc43)O[C@@H]2COP(=O)(S)O[C@H]2[C@@H](O)[C@H](n3cnc4c(N)ncnc43)O[C@@H]2COP(=O)(S)O[C@H]2[C@@H](O)[C@H](n3cnc4c(N)ncnc43)O[C@@H]2CO)[C@H]1O (stereo partly drawn) | 83 pg/mL | inactive | inactive | inactive | inactive | 0 pg/mL | 12 pg/mL | inactive | 43 pg/mL | – | inactive | 28 pg/mL | inactive | 724 pg/mL | 4 pg/mL | inactive | 12 pg/mL | 138 pg/mL
